ChEMBL document CHEMBL1145421, “Discovery of novel antitumor antimitotic agents that also reverse tumor resistance” (J Med Chem, 2007)

How the values were obtained:
Assay type in all cases: functional, Homo sapiens
[1] = test system: HL-60; test: Cell cycle arrest in HL60 cells assessed as accumulation in G0/G1 phase at 600 nM
How it was run: (§1)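 HL-60 cells exposed 24 or 48 h to drug or ethanol vehicle. Nuclei prepared by detergent-trypsin method: citrate/sucrose/DMSO buffer, trypsin, then trypsin inhibitor plus RNase A, then propidium iodide with spermine, 30 min at 4 °C. Filtered, resuspended, DNA content measured by flow cytometry. Percentages given for G0/G1, S and G2/M. Mean ± SEM.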

[2] = test system: HL-60; test: Cell cycle arrest in HL60 cells assessed as accumulation in S phase at 600 nM; how it was run: as §1
[3] = test system: HL-60; test: Cell cycle arrest in HL60 cells assessed as accumulation in […] phase at 600 nM; how it was run: as §1

COc1cc2c(c(OC)c1OC)-c1ccc(OC)c(=O)cc1[C@@H](NC(C)=O)CC2 [COLCHICINE]
Activity [1]: 84.1% | Activity [2]: 4% | Activity [3]: 11.9%
